According to ChEMBL document CHEMBL1177847, “Combating oxidative stress in epilepsy: design, synthesis, quantum chemical studies and anticonvulsant evaluation of 1-(substituted benzylidene/ethylidene)-4-(naphthalen-1-yl)semicarbazides” (Eur J Med Chem, 2010):
The source made the active and inactive calls. No cut-off for these calls is given here.

What was measured:
Mus musculus [1] = assay: Anticonvulsant activity against maximal electroshock-induced seizures in ip dosed Swiss albino mouse assessed as minimum effective dose after 0.5 hrs; format: functional; conditions: read-out: MED
Method in brief: (§1)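 Male Swiss albino mice (18–25 g) received the compound suspended in 5% gum acacia/water, i.p. at 30, 100 and 300 mg/kg (one to four animals per dose). Maximal electroshock was applied at 0.5 and 4 h. Protection meant abolition of the hind limb tonic extensor component. The lowest dose protecting half or more of the mice was recorded.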

Mus musculus [2] = assay: Neurotoxicity in ip dosed Swiss albino mouse assessed as minimum dose required to cause impair in motor coordination after 4 hrs by rotarod test; format: toxicity, organism-based; conditions: in vivo
Method in brief: (§2)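 Rotarod motor-impairment test in male Swiss albino mice dosed i.p. at 30, 100 or 300 mg/kg in 5% gum acacia/water. Mice that fell off the rotating rod within 30 s during pretraining were excluded. The dose at which animals fell off was recorded at 0.5 and 4 h.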

Mus musculus [3] = assay: Anticonvulsant activity against subcutaneous pentylenetetrazole-induced seizures in ip dosed Swiss albino mouse assessed as minimum effective dose after 4 hrs; format: functional; conditions: read-out: MED
Method in brief: (§3)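 Male Swiss albino mice (18–25 g) were dosed i.p. with the compound in 5% gum acacia/water at 30, 100 or 300 mg/kg. Thirty minutes later they received PTZ 85 mg/kg (CD97) and were watched for seizures over 4 h. Readings at 0.5 and 4 h gave the lowest dose active in half or more of the animals. Myoclonic jerks were noted separately.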

Mus musculus [4] = assay: Toxicity in subcutaneous pentylenetetrazole-induced Swiss albino mouse assessed as myoclonic jerks at 100 mg/kg, ip after 0.5 hrs; format: organism-based; set-up: dose 100 mg/kg; method in brief: as §3
Mus musculus [5] = assay: Anticonvulsant activity against maximal electroshock-induced seizures in ip dosed Swiss albino mouse assessed as minimum effective dose after 4 hrs; format: functional; conditions: read-out: MED; method in brief: as §1
Mus musculus [6] = assay: Restoration of GSH peroxidase activity in subcutaneous pentylenetetrazole treated Swiss albino mouse brain assessed per mg of protein at 100 mg/kg, ip after 4 hrs; format: functional; conditions: route intraperitoneal
Method in brief: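 Brain homogenate came from PTZ-treated mice 4 h after 100 mg/kg i.p. dosing, using the 10500 × g supernatant. Samples were equilibrated 5 min at 25 °C, started with H2O2, and A340 was followed for 5 min. n = 6.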

Mus musculus [7] = assay: Restoration of SOD activity in subcutaneous pentylenetetrazole treated Swiss albino mouse brain assessed per mg of protein at 100 mg/kg, ip after 4 hrs; format: functional; conditions: route intraperitoneal
Method in brief: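 The ethanol phase of an ethanol/chloroform (5:3) extract of brain supernatant was used, from PTZ-treated mice 4 h after 100 mg/kg i.p. Superoxide was generated by xanthine–xanthine oxidase at pH 10.2 with NBT, 20 min at 25 °C. The reaction was stopped with CuCl2 and read at 560 nm. One unit gives 50% inhibition of NBT reduction; results are expressed as U/mg protein. n = 6.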

Mus musculus [8] = assay: Restoration of GSH level in subcutaneous pentylenetetrazole treated Swiss albino mouse brain assessed per gram of tissue at 100 mg/kg, ip after 4 hrs; format: functional; conditions: route intraperitoneal
Method in brief: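 Brains were taken from PTZ-treated mice 4 h after 100 mg/kg i.p. dosing. Tissue was deproteinized with an equal volume of 10% TCA for 2 h at 4 °C and centrifuged at 2000 g for 15 min. The supernatant was mixed with 0.4 M Tris (pH 8.9) containing 0.02 M EDTA, and 0.01 M DTNB was added before spectrophotometric reading. n = 6.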

Mus musculus [9] = assay: Neurotoxicity in ip dosed Swiss albino mouse assessed as impair in motor coordination at 300 mg/kg, ip after 0.5 hrs by rotarod test; format: toxicity, organism-based; set-up: dose 300 mg/kg, route intraperitoneal; conditions: in vivo; method in brief: as §2
Mus musculus [10] = assay: Reduction of lipid peroxidation in subcutaneous pentylenetetrazole treated Swiss albino mouse brain assessed reduction of malondialdehyde level per mg of protein at 100 mg/kg, ip after 4 hrs by TBARS assay; format: functional; conditions: route intraperitoneal
Method in brief: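 PTZ-treated mice were dosed at 100 mg/kg i.p. and decapitated 4 h after the last injection. Brains were homogenized in four volumes of ice-cold 50 mM Tris-HCl, pH 7.4, and spun at 3000 × g for 15 min. TBARS in the supernatant was read at 532 nm in the upper organic layer and expressed as nmol MDA/mg protein. n = 6, mean ± S.E.M.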

Mus musculus [11] = assay: Anticonvulsant activity against subcutaneous pentylenetetrazole-induced seizures in ip dosed Swiss albino mouse assessed as minimum effective dose after 0.5 hrs; format: functional; conditions: read-out: MED; method in brief: as §3
Mus musculus [12] = assay: Neurotoxicity in ip dosed Swiss albino mouse assessed as impair in motor coordination at 300 mg/kg, ip after 4 hrs by rotarod test; format: toxicity, organism-based; set-up: dose 300 mg/kg, route intraperitoneal; conditions: in vivo; method in brief: as §2
Mus musculus [13] = assay: Anticonvulsant activity against maximal electroshock-induced seizures in Swiss albino mouse at 300 mg/kg, ip after 0.5 hrs; format: functional, organism-based; set-up: dose 300 mg/kg; method in brief: as §1
Mus musculus [14] = assay: Anticonvulsant activity against maximal electroshock-induced seizures in Swiss albino mouse at 300 mg/kg, ip after 4 hrs; format: functional, organism-based; set-up: dose 300 mg/kg; method in brief: as §1
Mus musculus [15] = assay: Anticonvulsant activity against subcutaneous pentylenetetrazole-induced seizures in Swiss albino mouse at 300 mg/kg, ip after 4 hrs; format: functional, organism-based; set-up: dose 300 mg/kg; method in brief: as §3
Mus musculus [16] = assay: Neurotoxicity in ip dosed Swiss albino mouse assessed as minimum dose required to cause impair in motor coordination after 0.5 hrs by rotarod test; format: toxicity, organism-based; conditions: in vivo; method in brief: as §2
Rattus norvegicus = assay: Anticonvulsant activity against subcutaneous pentylenetetrazole-induced seizures in Wistar albino rat at 50 mg/kg, ip after 2 hrs; format: functional
Mus musculus [17] = assay: Toxicity in subcutaneous pentylenetetrazole-induced Swiss albino mouse assessed as death at 30 to 300 mg/kg, ip after 0.5 hrs; format: organism-based; set-up: dose 30-300 mg/kg
Method in brief: (§4)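 Male Swiss albino mice (18–25 g) given compound suspended in 5% gum acacia/water, i.p. at 30, 100 or 300 mg/kg, one to four animals per dose. PTZ at 85 mg/kg was injected 30 min after compound. Animals were examined 0.5 and 4 h after administration, and death following tonic extension was noted. The maximum dose was 300 mg/kg.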

Mus musculus [18] = assay: Toxicity in subcutaneous pentylenetetrazole-induced Swiss albino mouse assessed as myoclonic jerks at 300 mg/kg, ip after 0.5 hrs; format: organism-based; set-up: dose 300 mg/kg; method in brief: as §3
Mus musculus [19] = assay: Toxicity in subcutaneous pentylenetetrazole-induced Swiss albino mouse assessed as death at 30 to 300 mg/kg, ip after 4 hrs; format: organism-based; set-up: dose 30-300 mg/kg; method in brief: as §4

| Structure (SMILES) | minimal effective dose (Mus musculus [1]) | Activity (Mus musculus [2]) | minimal effective dose (Mus musculus [3]) | minimal effective dose (Mus musculus [5]) | Activity (Mus musculus [9]) | minimal effective dose (Mus musculus [11]) | Activity (Mus musculus [12]) | Activity (Mus musculus [13]) | Activity (Mus musculus [14]) | Activity (Mus musculus [15]) | Activity (Mus musculus [16]) | further results |
| --- | --- | --- | --- | --- | --- | --- | --- | --- | --- | --- | --- | --- |
| O=C(N/N=C/c1ccc([N+](=O)[O-])cc1)Nc1cccc2ccccc12 | 300 mg/kg | 300 mg/kg | 300 mg/kg | 300 mg/kg | Non-toxic | – | – | – | – | – | – | Activity (Mus musculus [4]): Toxic; Activity (Mus musculus [6]): 1.47 U; Activity (Mus musculus [7]): 1.73 U; Activity (Mus musculus [8]): 16.76 µg; Activity (Mus musculus [10]): 3.39 nmol |
| CCC1(C)CC(=O)NC1=O (stereo unspecified) [ETHOSUXIMIDE] | – | – | – | – | Non-toxic | 300 mg/kg | Non-toxic | inactive | inactive | inactive | – | – |
| O=C(N/N=C/c1ccc(Cl)cc1)Nc1cccc2ccccc12 | – | – | – | 300 mg/kg | – | 300 mg/kg | Non-toxic | inactive | – | inactive | 300 mg/kg | – |
| COc1ccc(/C=N/NC(=O)Nc2cccc3ccccc23)cc1OC | 100 mg/kg | – | 300 mg/kg | 100 mg/kg | Non-toxic | 100 mg/kg | Non-toxic | – | – | – | – | Activity (Rattus norvegicus): inactive; Activity (Mus musculus [6]): 1.62 U; Activity (Mus musculus [7]): 1.45 U; Activity (Mus musculus [8]): 18.51 µg; Activity (Mus musculus [10]): 2.53 nmol |
| C/C(=N\NC(=O)Nc1cccc2ccccc12)c1ccc(C)cc1 | – | 300 mg/kg | – | – | – | 300 mg/kg | – | inactive | inactive | inactive | 300 mg/kg | – |
| O=C(N/N=C/c1ccccc1)Nc1cccc2ccccc12 | 300 mg/kg | 100 mg/kg | – | – | – | – | – | – | inactive | inactive | 100 mg/kg | Activity (Mus musculus [17]): Toxic |
| C/C(=N\NC(=O)Nc1cccc2ccccc12)c1ccc(Cl)cc1Cl | – | 300 mg/kg | 300 mg/kg | 300 mg/kg | Non-toxic | – | – | inactive | – | – | – | Activity (Mus musculus [18]): Toxic |
| COc1ccc(/C=N/NC(=O)Nc2cccc3ccccc23)cc1 | 300 mg/kg | – | – | – | – | – | Non-toxic | – | inactive | inactive | 300 mg/kg | Activity (Mus musculus [17]): Toxic |
| CN(C)c1ccc(/C=N/NC(=O)Nc2cccc3ccccc23)cc1 | 100 mg/kg | 100 mg/kg | 300 mg/kg | 100 mg/kg | – | – | – | – | – | – | 100 mg/kg | Activity (Mus musculus [4]): Toxic |
| O=C(N/N=C/c1ccc(F)cc1)Nc1cccc2ccccc12 | – | 100 mg/kg | – | 300 mg/kg | Non-toxic | 300 mg/kg | – | inactive | – | – | – | Activity (Mus musculus [19]): Toxic |
| COc1cc(/C=N/NC(=O)Nc2cccc3ccccc23)ccc1O | 300 mg/kg | 100 mg/kg | – | – | – | 300 mg/kg | – | – | inactive | inactive | 100 mg/kg | – |
| COc1ccc(OC)c(/C=N/NC(=O)Nc2cccc3ccccc23)c1 | – | – | – | 300 mg/kg | – | 300 mg/kg | Non-toxic | inactive | – | inactive | 300 mg/kg | – |
